Experimental data published in ChEMBL document CHEMBL1142961, “Novel selective inhibitors of the zinc plasmodial aminopeptidase PfA-M1 as potential antimalarial agents” (J Med Chem, 2007).

Legend:
[1] = target: T1, Aminopeptidase N (Sus scrofa) (UniProt P15145); test: Inhibition of pig kidney microsomal APN at 10 uM
T1 sequence (whole entry): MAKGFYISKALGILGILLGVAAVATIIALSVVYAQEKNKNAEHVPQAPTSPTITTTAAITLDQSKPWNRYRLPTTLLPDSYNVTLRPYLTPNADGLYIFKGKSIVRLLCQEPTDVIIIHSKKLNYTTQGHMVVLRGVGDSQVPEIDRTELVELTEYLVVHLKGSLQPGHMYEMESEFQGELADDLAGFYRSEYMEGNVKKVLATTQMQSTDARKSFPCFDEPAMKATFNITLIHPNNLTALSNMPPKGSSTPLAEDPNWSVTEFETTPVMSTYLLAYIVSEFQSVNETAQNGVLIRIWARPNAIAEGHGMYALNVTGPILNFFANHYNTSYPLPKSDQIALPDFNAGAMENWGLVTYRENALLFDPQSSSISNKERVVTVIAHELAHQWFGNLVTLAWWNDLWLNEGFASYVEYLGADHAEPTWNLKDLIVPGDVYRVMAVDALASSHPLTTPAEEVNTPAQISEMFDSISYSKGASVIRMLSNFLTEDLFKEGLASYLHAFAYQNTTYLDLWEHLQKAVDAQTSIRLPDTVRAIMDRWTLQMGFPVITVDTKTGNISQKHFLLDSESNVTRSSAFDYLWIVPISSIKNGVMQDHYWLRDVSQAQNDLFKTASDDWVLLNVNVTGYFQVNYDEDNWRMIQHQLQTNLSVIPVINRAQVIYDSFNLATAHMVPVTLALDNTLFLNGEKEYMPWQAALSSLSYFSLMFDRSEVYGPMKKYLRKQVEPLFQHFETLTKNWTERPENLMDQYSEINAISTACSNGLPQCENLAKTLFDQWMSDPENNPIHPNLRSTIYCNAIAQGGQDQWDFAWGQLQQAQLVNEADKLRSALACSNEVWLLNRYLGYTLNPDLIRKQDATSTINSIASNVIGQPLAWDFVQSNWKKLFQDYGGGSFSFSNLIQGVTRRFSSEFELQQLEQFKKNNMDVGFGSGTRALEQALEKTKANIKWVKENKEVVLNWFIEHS
Outline: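 Porcine kidney microsomal APN (ammonium sulfate suspension) diluted 600-fold in 25 mM Tris-HCl pH 7.4. Preincubated with inhibitor for 10 min at room temperature, then Leu-pNA added (0.3 mM stock). Hydrolysis followed at 405 nm at room temperature. Rates normalized to a no-inhibitor control. Single point at 10 µM; IC50 from concentration-velocity curves. Bestatin used as reference.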

[2] = target: T2, Aminopeptidase N (Plasmodium falciparum FcB1/Columbia) (UniProt O96935); test: Inhibition of Plasmodium falciparum FcB1 M1 aminopeptidase at 10 uM
T2 sequence (whole entry): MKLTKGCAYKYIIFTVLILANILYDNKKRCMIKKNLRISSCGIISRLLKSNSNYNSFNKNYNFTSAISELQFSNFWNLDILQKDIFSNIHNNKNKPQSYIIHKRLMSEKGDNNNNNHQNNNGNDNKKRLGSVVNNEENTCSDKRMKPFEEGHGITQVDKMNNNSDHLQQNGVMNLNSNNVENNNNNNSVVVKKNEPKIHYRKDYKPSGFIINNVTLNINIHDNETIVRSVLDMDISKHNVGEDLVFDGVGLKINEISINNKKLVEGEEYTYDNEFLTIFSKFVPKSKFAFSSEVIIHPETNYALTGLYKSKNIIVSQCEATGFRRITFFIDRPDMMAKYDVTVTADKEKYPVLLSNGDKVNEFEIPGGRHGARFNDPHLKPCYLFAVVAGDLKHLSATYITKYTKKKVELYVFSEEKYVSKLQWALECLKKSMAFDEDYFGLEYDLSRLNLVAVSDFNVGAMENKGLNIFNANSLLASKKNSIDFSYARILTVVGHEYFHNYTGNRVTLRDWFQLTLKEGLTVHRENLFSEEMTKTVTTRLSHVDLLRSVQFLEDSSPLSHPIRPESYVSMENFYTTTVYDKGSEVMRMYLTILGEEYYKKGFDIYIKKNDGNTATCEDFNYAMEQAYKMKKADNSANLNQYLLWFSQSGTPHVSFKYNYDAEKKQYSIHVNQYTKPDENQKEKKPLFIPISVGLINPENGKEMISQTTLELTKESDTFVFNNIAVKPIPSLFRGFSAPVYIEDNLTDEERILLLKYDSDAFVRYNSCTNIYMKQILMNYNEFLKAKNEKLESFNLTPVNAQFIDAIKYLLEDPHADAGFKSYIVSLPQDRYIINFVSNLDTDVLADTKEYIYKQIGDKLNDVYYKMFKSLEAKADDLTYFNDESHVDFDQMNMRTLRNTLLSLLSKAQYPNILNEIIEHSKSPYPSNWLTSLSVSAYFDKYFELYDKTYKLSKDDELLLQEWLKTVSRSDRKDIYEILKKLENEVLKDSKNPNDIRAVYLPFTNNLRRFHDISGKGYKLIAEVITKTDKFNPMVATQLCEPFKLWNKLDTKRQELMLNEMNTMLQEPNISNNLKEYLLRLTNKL
Outline: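 Native enzyme purified from P. falciparum FcB1, diluted 10-fold in 25 mM Tris-HCl pH 7.4. Preincubated with inhibitor for 10 min at room temperature, then Leu-pNA substrate added (0.3 mM stock, Km 0.099 mM). Kinetics followed at 405 nm at room temperature. Initial velocities normalized to a no-inhibitor control. Single-point screen at 10 µM; IC50 from velocity versus inhibitor concentration curves. Bestatin used as reference.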

SMILES: CC(C)CC(C(=O)NO)C(=O)N1CCc2ccccc2C1 (configuration not stated)
- inhibition [1]: 90%
- inhibition [2]: 74%

SMILES: O=C(CC(=O)NCc1cccnc1)NO
- inhibition [1]: 18%
- inhibition [2]: 3%

SMILES: CC(C)CN(CCCCc1ccccc1)C(=O)CC(=O)NO
- inhibition [1]: 45%
- inhibition [2]: 22%

SMILES: CN(Cc1ccccc1)C(=O)CC(=O)NO
- inhibition [1]: 9%
- inhibition [2]: -4%

SMILES: NC(C(=O)NO)C(=O)NC1CCN(Cc2ccccc2)CC1 (configuration not stated)
- inhibition [1]: 25%
- inhibition [2]: -4%

SMILES: O=C(CC(=O)N1CCc2ccccc2C1)NO
- inhibition [1]: 19%
- inhibition [2]: -3%

SMILES: CC(C)CN(CCCCc1ccccc1)C(=O)C(Cc1ccccc1)C(=O)NO (configuration not stated)
- inhibition [1]: 28%
- inhibition [2]: 45%

SMILES: O=C(CC(=O)NCCc1ccccc1)NO
- inhibition [1]: 27%
- inhibition [2]: -2%

SMILES: CC(C)CC(C(=O)NO)C(=O)NCCCN(C)c1ccccc1 (configuration not stated)
- inhibition [1]: 81%
- inhibition [2]: 66%

SMILES: CN(CCCCc1ccccc1)C(=O)C(Cc1ccccc1)C(=O)NO (configuration not stated)
- inhibition [1]: 53%
- inhibition [2]: 76%

SMILES: O=C(NO)C(Cc1cccc(Oc2ccccc2)c1)C(=O)NCCc1ccccn1 (configuration not stated)
- inhibition [1]: 85%
- inhibition [2]: 67%

SMILES: O=C(CC(=O)N1CCC(n2c(=O)[nH]c3ccccc32)CC1)NO
- inhibition [1]: 19%
- inhibition [2]: 6%

SMILES: O=C(CC(=O)N1CCC2(CCNc3ccccc3O2)CC1)NO
- inhibition [1]: 27%
- inhibition [2]: -5%

SMILES: O=C(NO)C(Cc1ccccc1)C(=O)NCc1ccc(C(F)(F)F)cc1 (configuration not stated)
- inhibition [1]: 75%
- inhibition [2]: 67%

SMILES: NC(C(=O)NO)C(=O)N1CCC(Cc2ccccc2)CC1 (configuration not stated)
- inhibition [1]: 39%
- inhibition [2]: 45%

SMILES: CN(CCCCc1ccccc1)C(=O)C(Cc1cccc(Oc2ccccc2)c1)C(=O)NO (configuration not stated)
- inhibition [1]: 95%
- inhibition [2]: 80%

SMILES: NC(C(=O)NO)C(=O)N1CCC2(CC1)C(=O)NCN2c1ccccc1 (configuration not stated)
- inhibition [1]: 43%
- inhibition [2]: -6%

SMILES: O=C(NO)C(Cc1ccccc1)C(=O)N1CCN(c2ccccc2)CC1 (configuration not stated)
- inhibition [1]: 46%
- inhibition [2]: 20%

SMILES: O=C(NO)C(Cc1cccc(Oc2ccccc2)c1)C(=O)NCc1ccc(F)cc1 (configuration not stated)
- inhibition [1]: 22%
- inhibition [2]: 35%

SMILES: NC(C(=O)NO)C(=O)N1CCN(Cc2ccccc2)CC1 (configuration not stated)
- inhibition [1]: -5%
- inhibition [2]: 18%

SMILES: O=C(NO)C(Cc1cccc(Oc2ccccc2)c1)C(=O)NCCNc1cccc2ccccc12 (configuration not stated)
- inhibition [1]: 78%
- inhibition [2]: 66%

SMILES: NC(C(=O)NO)C(=O)N1CCN(c2ccccc2)CC1 (configuration not stated)
- inhibition [1]: 11%
- inhibition [2]: -2%

SMILES: CC(C)CC(C(=O)NO)C(=O)N(CCCCc1ccccc1)CC(C)C (configuration not stated)
- inhibition [1]: 60%
- inhibition [2]: 42%

SMILES: CC(C)CC(C(=O)NO)C(=O)NCc1cccnc1 (configuration not stated)
- inhibition [1]: 30%
- inhibition [2]: -4%

SMILES: O=C(NO)C(Cc1ccccc1)C(=O)N[C@H]1CCN(Cc2ccccc2)C1 (some centres not stated)
- inhibition [1]: 28%
- inhibition [2]: 43%

SMILES: O=C(CC(=O)N1CCN(Cc2ccc3c(c2)OCO3)CC1)NO
- inhibition [1]: 11%
- inhibition [2]: 7%

SMILES: Cc1ccccc1CNC(=O)C(Cc1cccc(Oc2ccccc2)c1)C(=O)NO (configuration not stated)
- inhibition [1]: 86%
- inhibition [2]: 99%

SMILES: NC(C(=O)NO)C(=O)NCCc1ccccc1 (configuration not stated)
- inhibition [1]: 25%
- inhibition [2]: -8%

SMILES: CC(C)CC(C(=O)NO)C(=O)NCCc1ccccn1 (configuration not stated)
- inhibition [1]: 86%
- inhibition [2]: 30%

SMILES: CN(Cc1ccccc1)C(=O)C(Cc1cccc(Oc2ccccc2)c1)C(=O)NO (configuration not stated)
- inhibition [1]: 89%
- inhibition [2]: 86%

SMILES: NC(C(=O)NO)C(=O)NCc1ccccc1 (configuration not stated)
- inhibition [1]: 77%
- inhibition [2]: 10%

SMILES: O=C(CC(=O)NCCc1ccccn1)NO
- inhibition [1]: 16%
- inhibition [2]: -2%

SMILES: O=C(NO)C(Cc1ccccc1)C(=O)N1CCN(Cc2ccc3c(c2)OCO3)CC1 (configuration not stated)
- inhibition [1]: 29%
- inhibition [2]: 53%

SMILES: O=C(NO)C(Cc1cccc(Oc2ccccc2)c1)C(=O)N1CCC2(CCNc3ccccc3O2)CC1 (configuration not stated)
- inhibition [1]: 81%
- inhibition [2]: 48%

SMILES: CC(C)CC(C(=O)NO)C(=O)NCc1cccc(-c2ccccc2)c1 (configuration not stated)
- inhibition [1]: 95%
- inhibition [2]: 69%

SMILES: O=C(NO)C(Cc1ccccc1)C(=O)NCCc1ccccn1 (configuration not stated)
- inhibition [1]: 47%
- inhibition [2]: 29%

SMILES: O=C(NO)C(Cc1ccccc1)C(=O)NCCC(c1ccccc1)c1ccccc1 (configuration not stated)
- inhibition [1]: 83%
- inhibition [2]: 65%

SMILES: NC(C(=O)NO)C(=O)N1CCc2ccccc2C1 (configuration not stated)
- inhibition [1]: 32%
- inhibition [2]: 49%

SMILES: O=C(NO)C(Cc1cccc(Oc2ccccc2)c1)C(=O)NCCc1ccccc1 (configuration not stated)
- inhibition [1]: 88%
- inhibition [2]: 98%

SMILES: O=C(CC(=O)N1CCC(Cc2ccccc2)CC1)NO
- inhibition [1]: 23%
- inhibition [2]: 7%

SMILES: O=C(NO)C(Cc1cccc(Oc2ccccc2)c1)C(=O)N1CCC(n2c(=O)[nH]c3ccccc32)CC1 (configuration not stated)
- inhibition [1]: 76%
- inhibition [2]: 74%

SMILES: O=C(NO)C(Cc1ccccc1)C(=O)N1CCN(C(c2ccccc2)c2ccccc2)CC1 (configuration not stated)
- inhibition [1]: 14%
- inhibition [2]: 0%

SMILES: O=C(NO)C(Cc1cccc(Oc2ccccc2)c1)C(=O)N1CCN(c2ccccc2)CC1 (configuration not stated)
- inhibition [1]: 63%
- inhibition [2]: 38%

SMILES: O=C(NO)C(Cc1cccc(Oc2ccccc2)c1)C(=O)N(CCc1ccccc1)Cc1ccccc1 (configuration not stated)
- inhibition [1]: 67%
- inhibition [2]: 38%

SMILES: O=C(NO)C(Cc1cccc(Oc2ccccc2)c1)C(=O)N1CCN(C(c2ccccc2)c2ccccc2)CC1 (configuration not stated)
- inhibition [1]: 41%
- inhibition [2]: -6%

SMILES: O=C(CC(=O)NCCC(c1ccccc1)c1ccccc1)NO
- inhibition [1]: 87%
- inhibition [2]: 50%

SMILES: NC(C(=O)NO)C(=O)NCc1ccc(C(F)(F)F)cc1 (configuration not stated)
- inhibition [1]: 55%
- inhibition [2]: 6%

SMILES: CC(C)CC(C(=O)NO)C(=O)N1CCN(c2ccccc2)CC1 (configuration not stated)
- inhibition [1]: 103%
- inhibition [2]: 38%

SMILES: CN(CCCNC(=O)C(Cc1cccc(Oc2ccccc2)c1)C(=O)NO)c1ccccc1 (configuration not stated)
- inhibition [1]: 83%
- inhibition [2]: 77%

SMILES: O=C(NO)C(Cc1cccc(Oc2ccccc2)c1)C(=O)N1CCN(Cc2ccccc2)CC1 (configuration not stated)
- inhibition [1]: 47%
- inhibition [2]: 84%

SMILES: NC(C(=O)NO)C(=O)NCc1cccc(Oc2ccccc2)c1 (configuration not stated)
- inhibition [1]: 31%
- inhibition [2]: 51%

SMILES: O=C(NO)C(Cc1ccccc1)C(=O)N1CCC(n2c(=O)[nH]c3ccccc32)CC1 (configuration not stated)
- inhibition [1]: 56%
- inhibition [2]: -1%

SMILES: O=C(NO)C(Cc1ccccc1)C(=O)N1CCC2(CCNc3ccccc3O2)CC1 (configuration not stated)
- inhibition [1]: 32%
- inhibition [2]: 7%

SMILES: O=C(CC(=O)NCCCc1ccccc1)NO
- inhibition [1]: 15%
- inhibition [2]: 2%

SMILES: CC(C)CC(C(=O)NO)C(=O)N[C@H]1CCN(Cc2ccccc2)C1 (some centres not stated)
- inhibition [1]: 86%
- inhibition [2]: 58%

SMILES: O=C(CC(=O)N1CCC2(CC1)C(=O)NCN2c1ccccc1)NO
- inhibition [1]: 19%
- inhibition [2]: 5%
